According to ChEMBL document CHEMBL1137668, “Activities of several classes of acyclic nucleoside phosphonates against camelpox virus replication in different cell culture models” (Antimicrob Agents Chemother, 2007):

How the values were obtained:
Camelpox virus [1] = assay: Antiviral activity against Camelpox virus CML1 infected in HEL299 cells assessed as inhibition of virus-induced cytopathic effect after 6 days by Giemsa staining; format: functional, organism-based; details: CML1, HEL 299, 144 h
Camelpox virus [2] = assay: Antiviral activity against Camelpox virus CML14 infected in HEL299 cells assessed as inhibition of virus-induced cytopathic effect after 6 days by Giemsa staining; format: functional, organism-based; details: CML14, HEL 299, 144 h
[3] = Cytotoxicity against HEL299 cells after 4 days by Z1 Coulter counting analysis; format: cell-based, HEL 299; details: human, HEL299 cells
In short: (§1)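 Cell growth inhibition: HEL cells were seeded at 3.5 × 10³ per well and PHKs at 5 × 10³ per well. Serial dilutions were added in duplicate after 1 day (HEL) or 3 days (PHK). After 4 days with compound, cells were trypsinized and counted with a Coulter counter (8 μm lower limit). CC50 is the concentration reducing growth by 50%, mean ± SD of at least two experiments.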

[4] = Selectivity index, ratio of CC50 for HEL299 cells to EC50 for Camelpox virus CML1 infected in HEL299 cells; format: toxicity, cell-based, HEL 299; details: human, HEL299 cells; read-out: Ratio CC50/IC50
[5] = Selectivity index, ratio of CC50 for HEL299 cells to EC50 for Camelpox virus CML14 infected in HEL299 cells; format: toxicity, cell-based, HEL 299; details: human, HEL299 cells; read-out: Ratio CC50/IC50
Camelpox virus [6] = assay: Antiviral activity against Camelpox virus CML1 infected in human PHK assessed as inhibition of virus-induced cytopathic effect after 6 days by Giemsa staining; format: functional, organism-based; details: CML1, 144 h
Camelpox virus [7] = assay: Antiviral activity against Camelpox virus CML14 infected in human PHK assessed as inhibition of virus-induced cytopathic effect after 6 days by Giemsa staining; format: functional, organism-based; details: CML14, 144 h
[8] = Cytotoxicity against human PHK after 4 days by Z1 Coulter counting analysis; details: PHK cells; in short: as §1
[9] = Selectivity index, ratio of CC50 for human PHK to EC50 for Camelpox virus CML1 infected in human PHK
[10] = Selectivity index, ratio of CC50 for human PHK to EC50 for Camelpox virus CML14 infected in human PHK
Camelpox virus [11] = assay: Antiviral activity against Camelpox virus CML1 infected in HEL299 cells assessed as reduction in viral titer after 6 days postinfection by virus yield reduction assay; format: functional; details: HEL 299

| Compound | EC50 (Camelpox virus [1]) [µM] | EC50 (Camelpox virus [2]) [µM] | CC50 at 96 h [3] [µM] | selectivity ratio [4] | selectivity ratio [5] | EC50 (Camelpox virus [6]) [µM] | EC50 (Camelpox virus [7]) [µM] | CC50 at 96 h [8] [µM] | Ratio CC50/IC50 [9] | Ratio CC50/IC50 [10] | Activity (Camelpox virus [11]) |
| --- | --- | --- | --- | --- | --- | --- | --- | --- | --- | --- | --- |
| Nc1nc(Cl)c2ncn(CCOCP(=O)(O)O)c2n1 | 6.9 | 9.3 | 8 | 1 | 1 | 7.9 | 15.9 | 1 | 0.2 | 0.1 | – |
| Nc1nc(N)c2ncn(CCOCP(=O)(O)O)c2n1 [PMEDAP] | > 173 | > 173 | 100 | < 1 | < 1 | 93 | 63.7 | 8 | 0.1 | 0.1 | – |
| CC(C)(C)C(=O)OCOP(=O)(COC(CO)Cn1cnc(N)nc1=O)OCOC(=O)C(C)(C)C (centres undefined) | 0.02 | 0.02 | 5 | 250 | 250 | 0.6 | 0.3 | 1 | 2 | 4 | Dose-dependent effect |
| Nc1nc(N(CC(=O)O)CC(=O)O)c2ncn(CCOCP(=O)(O)O)c2n1 | > 124 | > 124 | > 124 | 1 | – | > 124 | > 124 | > 124 | 1 | 1 | – |
| Nc1nc(NCCC(=O)O)c2ncn(CCOCP(=O)(O)O)c2n1 | > 139 | > 139 | 294 | < 2 | < 2 | > 139 | > 139 | 258 | <2 | <2 | – |
| Nc1nc(NCS(=O)(=O)O)c2ncn(CCOCP(=O)(O)O)c2n1 | 1.9 | 1.9 | 2 | 1 | 1 | 3.7 | 4.9 | 0.1 | 0.03 | 0.03 | – |
| C[C@@H](O)[C@H](Nc1nc(N)nc2c1ncn2CCOCP(=O)(O)O)C(=O)O | 112 | 112 | 39 | 0.3 | 0.3 | > 128 | > 128 | 19 | <0.2 | <0.2 | – |
| Nc1nc(NC(Cc2ccccc2)C(=O)O)c2ncn(CCOCP(=O)(O)O)c2n1 (racemic) | > 115 | > 115 | 101 | < 1 | < 1 | > 115 | > 115 | 27 | <0.2 | <0.2 | – |
| Nc1nc2c(ncn2CCOCP(=O)(O)O)c(=O)[nH]1 [GS-438] | 3.3 | 5.5 | 1 | 0.3 | 0.2 | 2.9 | 4.4 | 0.3 | 0.1 | 0.1 | – |
| CC(C)CC(Nc1nc(N)nc2c1ncn2CCOCP(=O)(O)O)C(=O)O (racemic) | 53 | 44.3 | 12 | 0.2 | 0.3 | 77.8 | 87.4 | 8 | 0.1 | 0.1 | – |
| NC1=NC(OC[C@@H]2CP(=O)(O)CO2)=CC(N)N1O (some centres undefined) | 5.2 | 7.6 | 147 | 28 | 19 | 16.1 | 18.4 | 43 | 3 | 2 | – |
| CC(O)C(Nc1nc(N)nc2c1ncn2CCOCP(=O)(O)O)C(=O)O (racemic) | 44.1 | 29 | 9 | 0.2 | 0.3 | 47.7 | 71.5 | 2 | 0.04 | 0.03 | – |
| C[C@H](O)[C@H](Nc1nc(N)nc2c1ncn2CCOCP(=O)(O)O)C(=O)O | 63 | 71.6 | 56 | 1 | 1 | > 128 | > 128 | > 16 | <0.1 | <0.1 | – |
| Nc1cc(OCCOCP(=O)(O)O)nc(N)n1 | > 189 | > 189 | 66 | < 0.3 | < 0.3 | 49.2 | 53.7 | 4 | 0.1 | 0.1 | – |
| Nc1nc(NC(CO)C(=O)O)c2ncn(CCOCP(=O)(O)O)c2n1 (racemic) | 54.5 | 55.7 | 3 | 0.1 | 0.1 | 81.8 | 93.4 | 2 | 0.03 | 0.03 | – |
| Nc1nc(NCCOCP(=O)(O)O)c2ncn(CCOCP(=O)(O)O)c2n1 | > 118 | > 118 | – | – | – | > 118 | > 118 | – | – | – | – |
| C[C@@H](Cn1cnc2c(N)ncnc21)OCP(=O)(O)O | > 176 | > 176 | > 176 | 1 | – | > 176 | > 176 | > 176 | 1 | 1 | – |
| Nc1nc(NCCS(=O)(=O)O)c2ncn(CCOCP(=O)(O)O)c2n1 | > 126 | > 126 | 258 | < 2 | < 2 | > 126 | > 126 | 102 | <1 | <1 | – |
| Nc1nc(N)c(Br)c(OCCOCP(=O)(O)O)n1 | > 156 | > 156 | 52 | < 0.3 | < 0.3 | > 156 | > 156 | – | – | – | – |
| Nc1ncnc2c1ncn2CCOCP(=O)(O)O [ADEFOVIR] | > 183 | > 183 | 211 | < 1 | < 1 | 162 | > 183 | 76 | 0.5 | <0.4 | – |
| Nc1nc(NCCP(=O)(O)O)c2ncn(CCOCP(=O)(O)O)c2n1 | > 127 | > 127 | 43 | < 0.3 | < 0.3 | > 127 | > 127 | 59 | <0.5 | <0.5 | – |
| CN(C)c1ncnc2c1ncn2CCOCP(=O)(O)O | 29.4 | 24.6 | 22 | 1 | 1 | 8.5 | 10.9 | 1 | 0.1 | 0.1 | – |
| Nc1nc(NC(CC(=O)O)C(=O)O)c2ncn(CCOCP(=O)(O)O)c2n1 (racemic) | 48.3 | 46 | 20 | 0.4 | 0.4 | > 124 | > 124 | 16 | <0.1 | <0.1 | – |
| Cc1nc(N)nc2c1ncn2CCOCP(=O)(O)O | > 174 | > 174 | > 174 | 1 | – | > 174 | > 174 | > 70 | 0.4 | 0.4 | – |
| Nc1nc(NCCCC(=O)O)c2ncn(CCOCP(=O)(O)O)c2n1 | > 134 | > 134 | 282 | < 2 | < 2 | > 134 | > 134 | > 134 | 1 | 1 | – |
